Test results: ChEMBL document CHEMBL1139254, “Synthesis and in vitro activities of a new antiviral duplex drug linking Zidovudine (AZT) and Foscarnet (PFA) via an octadecylglycerol residue” (Bioorg Med Chem, 2009)

Key:
[1] = test system: Human alphaherpesvirus 1; assay: Antiviral activity against acyclovir-sensitive HSV1 KOS isolate replication in african green monkey Vero cells by plaque reduction assay; format: functional, organism-based; settings: Human alphaherpesvirus 1, Vero
Outline: (§1)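 HSV-1 was grown and assayed by plaque reduction in Vero cell monolayers in MEM with 10% FCS. Drug was diluted in MEM–10% FCS from a 100 mM PBS stock, and IC50 was read from the plaque counts. KOS-M was derived from KOS by 3 weeks of passage in 13 μM ACV.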

[2] = test system: Human alphaherpesvirus 1; assay: Antiviral activity against acyclovir-resistant HSV1 L182 isolate replication in african green monkey Vero cells by plaque reduction assay; format: functional, organism-based; settings: Human alphaherpesvirus 1, Vero; outline: as §1
[3] = test system: Human betaherpesvirus 5; assay: Antiviral activity against ganciclovir-resistant HCMV3 isolate replication in HFF cells by plaque reduction assay; format: functional, organism-based; settings: Human betaherpesvirus 5, HFF
Outline: (§2)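 Plaque reduction run as a modified, simplified micro-culture, cell-associated immediate-early assay on human foreskin fibroblast monolayers (passage 15–30) in MEM with 10% FCS. Drug was diluted in MEM–10% FCS from a 100 mM PBS stock. IC50 came from Probit analysis. Strain HCMV-3res carries the UL97 C603W mutation. U405 is a clinical isolate from a pediatric stem cell transplant recipient.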

[4] = test system: Human alphaherpesvirus 1; assay: Antiviral activity against acyclovir-sensitive HSV1 L177 isolate replication in african green monkey Vero cells by plaque reduction assay; format: functional, organism-based; settings: Human alphaherpesvirus 1, Vero; outline: as §1
[5] = test system: Human alphaherpesvirus 1; assay: Antiviral activity against acyclovir-resistant HSV1 KOS-M isolate replication in african green monkey Vero cells by plaque reduction assay; format: functional, organism-based; settings: Human alphaherpesvirus 1, Vero; outline: as §1
[6] = test system: Human betaherpesvirus 5; assay: Antiviral activity against ganciclovir-resistant HCMV U405 isolate replication in HFF cells by plaque reduction assay; format: functional, organism-based; settings: Human betaherpesvirus 5, HFF; outline: as §2
[7] = test system: Human betaherpesvirus 5; assay: Antiviral activity against ganciclovir-sensitive HCMV1 isolate replication in HFF cells by plaque reduction assay; format: functional, organism-based; settings: Human betaherpesvirus 5, HFF; outline: as §2
[8] = test system: CEM-SS; assay: Growth inhibition of human CEM-SS cells; format: cell-based
Outline: (§3)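 Run at the National Cancer Institute (USA). The assay rests on HIV killing T4 lymphocytes. EC50 is the concentration protecting against virus cytopathic effect, and IC50 is 50% inhibition of cell growth. The therapeutic index is TI50 = IC50/EC50.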

[9] = test system: Human alphaherpesvirus 1; assay: Antiviral activity against acyclovir-resistant HSV1 K143 isolate replication in african green monkey Vero cells by plaque reduction assay; format: functional, organism-based; settings: Human alphaherpesvirus 1, Vero; outline: as §1
[10] = test system: Human immunodeficiency virus 1; assay: Antiviral activity against HIV1 infected in human CEM-SS cells assessed as inhibition of virus-induced cytopathic effect by plaque reduction assay; format: functional, organism-based; settings: Human immunodeficiency virus 1, CEM-SS; outline: as §3
[11] = test system: Human alphaherpesvirus 1; assay: Antiviral activity against acyclovir-sensitive HSV1 K161 isolate replication in african green monkey Vero cells by plaque reduction assay; format: functional, organism-based; settings: Human alphaherpesvirus 1, Vero; outline: as §1
[12] = Therapeutic index, IC50 for human CEM-SS cells to EC50 for HIV1; format: cell-based; settings: read-out: Ratio IC50/EC50; outline: as §3

Q: For `O=C(O)P(=O)(O)O` [FOSCARNET], which IC50 [1] is on record?
A: The IC50 was 125 µM.

Q: And the IC50 [2]?
A: Its IC50 is 46 µM.

Q: What about the IC50 [3] of the same compound?
A: The IC50 was 67.5 µM.

Q: What about the IC50 [4] of the same compound?
A: Its IC50 is 64 µM.

Q: And the IC50 [5]?
A: The IC50 was 112 µM.

Q: What about the IC50 [6] of the same compound?
A: Its IC50 is 400 µM.

Q: Which results are given for `CCCCCCCCCCCCCCCCCCOC[C@H](COP(=O)(O)C(=O)O)OP(=O)(O)OC[C@H]1O[C@@H](n2cc(C)c(=O)[nH]c2=O)C[C@@H]1N=[N+]=[N-]`?
A: IC50 [1]: 4.02 µM; IC50 [7]: 2.78 µM; IC50 [2]: 1.87 µM; IC50 [8]: 92.7 µM; IC50 [3]: 1.18 µM; IC50 [9]: 4.59 µM; IC50 [4]: 1.92 µM; EC50 [10]: 0.17 µM; IC50 [11]: 2.27 µM; IC50 [5]: 3.39 µM; selectivity ratio [12]: 454; IC50 [6]: 4.29 µM

Q: Which IC50 [1] does the source give for `Nc1nc2c(ncn2COCCO)c(=O)[nH]1` [ACYCLOVIR] here?
A: The IC50 was 3.04 µM.

Q: What about the IC50 [2] of the same compound?
A: Its IC50 is 9.51 µM.

Q: And the IC50 [9]?
A: The IC50 was 75.1 µM.

Q: And the IC50 [4]?
A: Its IC50 is 0.32 µM.

Q: And the IC50 [11]?
A: Its IC50 is 0.58 µM.

Q: What about the IC50 [5] of the same compound?
A: Its IC50 is 31.2 µM.

Q: With `Nc1nc2c(ncn2COC(CO)CO)c(=O)[nH]1` [GANCICLOVIR] as the compound, how does the IC50 [7] read?
A: The IC50 was 3.22 µM.

Q: And the IC50 [3]?
A: Its IC50 is 16.4 µM.
